This note sets out measurements from ChEMBL document CHEMBL5252639, “Exploration of cytotoxic potential and tubulin polymerization inhibition activity of cis-stilbene-1,2,3-triazole congeners” (RSC Med Chem, 2023).

As usually defined, the inhibition is the percentage by which the read-out fell short of the control.

The test system of test [1] is HCT-116. Nature of the test: Induction of morphological change in human HCT-116 cells assessed as cell detachment incubated for 24 hrs by phase contrast microscopic analysis. Format: functional, cell-based. The method, boiled down: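 HCT-116 plated at 1 × 10^6 cells/mL in RPMI + 10% FBS and allowed to adhere 24 h at 37 °C, 5% CO2. […] After 24 h, morphology imaged by phase-contrast microscopy at 20X.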

The test system of test [2] is HCT-116. Nature of the test: Induction of apoptosis in human HCT-116 cells assessed as late apoptotic cells at 3.25 uM measured after 24 hrs by Annexin V-FITC/propidium iodide staining based flow cytometry (reference value: 0.00%). Format: functional. In general terms: In flow cytometry, cells or beads pass a laser one at a time.
In test [3] the test system is HCT-116. Nature of the test: Induction of apoptosis in human HCT-116 cells assessed as viable cells at 6.50 uM measured after 24 hrs by Annexin V-FITC/propidium iodide staining based flow cytometry (reference value: 99.71%). The test is classed as functional. The conditions noted are these: read-out: Activity.
Test [4] concerns the target Tubulin (Homo sapiens) (UniProt P68371+Q9H4B7+P0DPH7+P68366+Q13509+Q71U36+P04350+Q3ZCM7+P07437+P68363+Q9BQE3+Q6PEY2+Q13885+Q9BVA1+Q9BUF5). In words: Inhibition of tubulin polymerization in human HCT-116 cells at 6.50 uM measured after 1 hr relative to control. Format: cell-based. The conditions noted are these: dose 6.5 µM.
For test [5], the system named is HCT-116. In words: Induction of apoptosis in human HCT-116 cells assessed as late apoptotic cells at 1.62 uM measured after 24 hrs by Annexin V-FITC/propidium iodide staining based flow cytometry (reference value: 0.00%). Format: functional.
In test [6] the test system is HCT-116. In words: Induction of cell cycle arrest in human HCT-116 cells assessed as accumulation of cells at G2/M phase at 6.50 uM measured after 48 hrs by PI staining based flow cytometry analysis relative to control (reference value: 15.61%). Format: functional. The conditions noted are these: dose 6.5 µM.
Test [7] concerns HCT-116. In words: Induction of apoptosis in human HCT-116 cells assessed as necrotic cells at 3.25 uM measured after 24 hrs by Annexin V-FITC/propidium iodide staining based flow cytometry (reference value: 0.00%). The test is classed as functional.
In test [8] the test system is HCT-116. Nature of the test: Induction of apoptosis in human HCT-116 cells assessed as viable cells at 3.25 uM measured after 24 hrs by Annexin V-FITC/propidium iodide staining based flow cytometry (reference value: 99.71%). Format: functional. The conditions noted are these: read-out: Activity.
Test [9] deals with HCT-116. In words: Induction of apoptosis in human HCT-116 cells assessed as necrotic cells at 6.50 uM measured after 24 hrs by Annexin V-FITC/propidium iodide staining based flow cytometry (reference value: 0.00%). The test is classed as functional. The conditions noted are these: dose 6.5 µM.
Test [10] has as its system HCT-116. Nature of the test: Induction of cell cycle arrest in human HCT-116 cells assessed as accumulation of cells at G2/M phase at 3.25 uM measured after […] by PI staining based flow cytometry analysis relative to control (reference value: 15.61%). Format: functional.
In test [11] the test system is HCT-116. Nature of the test: Induction of apoptosis in human HCT-116 cells assessed as horseshoe shaped nuclei measured for 24 hrs by DAPI staining based microscopic analysis. Format: functional, cell-based. The conditions noted are these: dose 1.62-6.5 µM. The method, boiled down: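 Then PBS wash, 4% paraformaldehyde fixation 30 min, 0.1% Triton X permeabilisation 15 min, 1 µM DAPI 15 min, PBS wash. Imaged by fluorescence microscopy (ex 350/em 460 nm), 20X.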

For `COc1ccc(/C=C(/C(=O)OCc2cn(Cc3cc(F)ccc3F)nn2)c2ccc(OC)c(OC)c2)cc1OC`, the Activity entry in test [1] is “Dose-Dependent Effect”; in [2], 25.22%; in test [5], 0.16%; in [6], 46.89%; in test [7], 16.66%; in [9] it was 12.94%. Further, the Activity in test [10] is 38.72%; in [11], “Dose-Dependent Effect”. For the same compound, the viability at 6.5 µM in test [3] was determined as 27.5%. This compound also yielded an inhibition in test [4] of 65.2%. Also, the viability at 3.25 µM in [8] came to 44.6%.
